From article PMC10825487 (Heliyon, 2024) come the findings set out here.

As a reminder, the inhibition is the change of the read-out against control, counted positive when it falls. Read a high inhibition as a strong effect. Usually IC50 stands for the concentration that gives 50% inhibition. Higher therefore signals weaker potency in that assay.

SMILES strings stand for the structures.

The target in this test is DENV2 NS2B-NS3 protease (Dengue virus type 2, UniProt P29990). As to the kind of experiment: DENV2 NS2B-NS3 protease inhibition assay. Format: biochemical. The following applies: for IC50: IC50 (Table 3), in vitro inhibition of DENV2 NS2B-NS3 protease, two decimals; for fold decrease of inhibitory activity: based on IC50, compared to 3e. The procedure, abridged: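 Recombinant DENV-2 NS2B-NS3 protease (pQE-30, E. coli XL1-Blue MRF', IPTG-induced, Ni-NTA-purified) at 3.5 µM in 200 mM Tris-HCl pH 8.5. Preincubated with test compound (700 µM screen; 5.5–700.0 µM for IC50) for 10 min at 37 °C. Then 150 µM Boc-Gly-Arg-Arg-MCA added, 1 h at 37 °C. AMC read at ex 365/em 410 nm. % inhibition relative to enzyme+substrate control, buffer blank subtracted. n = 3; IC50 by nonlinear regression.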
Chain of DENV2 NS2B-NS3 protease (P29990 1346-1475): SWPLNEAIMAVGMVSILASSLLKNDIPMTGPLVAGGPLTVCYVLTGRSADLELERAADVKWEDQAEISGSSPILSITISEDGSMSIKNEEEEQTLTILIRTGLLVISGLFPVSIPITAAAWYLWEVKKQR
Chain of DENV2 NS2B-NS3 protease (P29990 1476-1653): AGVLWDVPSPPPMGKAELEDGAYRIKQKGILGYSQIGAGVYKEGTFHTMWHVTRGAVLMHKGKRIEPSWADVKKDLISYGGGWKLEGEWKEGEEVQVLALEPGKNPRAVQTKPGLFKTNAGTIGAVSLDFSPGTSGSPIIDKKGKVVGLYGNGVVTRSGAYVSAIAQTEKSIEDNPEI

In turn, `FC(F)(F)Oc1ccc(-c2nc3cc4nc5ccccc5nc4cc3[nH]2)cc1` [Compound 3k, 2-(4-(trifluoromethoxy)phenyl)-1H-imidazo [4,5-b]phenazine] registered an inhibition at 700 µM of 63.3 ± 2.8% and an IC50 of 71.9 µM.

Molecule `COc1cc(-c2nc3cc4nc5ccccc5nc4cc3[nH]2)cc(OC)c1OC` [Compound 3g, 2-(3,4,5-trimethoxyphenyl)-1H-imidazo [4,5-b]phenazine] came in with an inhibition at 700 µM of 53.3 ± 2.76%.

Consider `O=c1c(O)c(-c2ccc(O)c(O)c2)oc2cc(O)cc(O)c12` [Quercetin, reference compound], for which testing at 700 µM gave an inhibition of 90.27 ± 0.49% and the 50% inhibitory concentration (IC50) worked out at 105 µM.

Take `COc1ccc(-c2nc3cc4nc5ccccc5nc4cc3[nH]2)cc1[N+](=O)[O-]` [Compound 3a, 2-(4-methoxy-3-nitrophenyl)-1H-imidazo [4,5-b]phenazine]: testing at 700 µM gave an inhibition of 83.5 ± 1.96% and the “fold decrease of inhibitory activity” value came to 1 fold.

Take `Fc1ccc(-c2nc3cc4nc5ccccc5nc4cc3[nH]2)cc1` [Compound 3m, 2-(4-fluorophenyl)-1H-imidazo [4,5-b]phenazine]: testing at 700 µM gave an inhibition of 84.8 ± 0.89%. In addition, the “fold decrease of inhibition” value (based on IC50, compared to 3k) turned out to be 2.2 fold.

With `Oc1ccccc1-c1nc2cc3nc4ccccc4nc3cc2[nH]1` [Compound 3b, 2-(2-hydroxyphenyl)-1H-imidazo [4,5-b]phenazine], the inhibition at 700 µM was 46.6 ± 1.68%.

As to `O=[N+]([O-])c1ccc(-c2nc3cc4nc5ccccc5nc4cc3[nH]2)cc1O` [Compound 3e, 2-(3-hydroxy-4-nitrophenyl)-1H-imidazo [4,5-b]phenazine], the inhibition at 700 µM turned out to be 95.5 ± 1.75% and inhibition was half-maximal at 54.8 µM (IC50).

In the case of `Oc1ccc(-c2nc3cc4nc5ccccc5nc4cc3[nH]2)c(O)c1` [Compound 3h, 2-(2,4-dihydroxyphenyl)-1H-imidazo [4,5-b]phenazine], the inhibition at 700 µM was 84.7 ± 1.26%.

`CC(C)c1ccc(-c2nc3cc4nc5ccccc5nc4cc3[nH]2)cc1` [Compound 3i, 2-(4-isopropylphenyl)-1H-imidazo [4,5-b]phenazine]: the inhibition at 700 µM came out at 75.68 ± 0.26%.

Consider `Oc1ccc(-c2nc3cc4nc5ccccc5nc4cc3[nH]2)cc1` [Compound 3j, 2-(4-hydroxyphenyl)-1H-imidazo [4,5-b]phenazine], for which testing at 700 µM gave an inhibition of 60.3 ± 2.27% and the “fold decrease of inhibitory activity” value was 3 fold.

`COc1ccc(-c2nc3cc4nc5ccccc5nc4cc3[nH]2)cc1OC` [Compound 3c, 2-(3,4-dimethoxyphenyl)-1H-imidazo [4,5-b]phenazine] came in with an inhibition at 700 µM of 55.31 ± 0.39%.

Consider `COc1cc([N+](=O)[O-])ccc1-c1nc2cc3nc4ccccc4nc3cc2[nH]1` [Compound 3d, 2-(2-methoxy-4-nitrophenyl)-1H-imidazo [4,5-b]phenazine], for which 700 µM produced 83.9 ± 1.67% inhibition and the “fold decrease of inhibitory activity” value stood at 1.4 fold.

For `Fc1ccccc1-c1nc2cc3nc4ccccc4nc3cc2[nH]1` [Compound 3l, 2-(2-fluorophenyl)-1H-imidazo [4,5-b]phenazine], testing at 700 µM gave an inhibition of 78.23 ± 0.03%.

`Oc1c(Br)cccc1-c1nc2cc3nc4ccccc4nc3cc2[nH]1` [Compound 3f, 2-(3-bromo-2-hydroxyphenyl)-1H-imidazo [4,5-b]phenazine] showed an inhibition at 700 µM of 70.8 ± 1.46%.
